The values that follow come from ChEMBL document CHEMBL4270654, “Identification of DK419, a potent inhibitor of Wnt/β-catenin signaling and colorectal cancer growth” (Bioorg Med Chem, 2018).

Calls of active or inactive are those of the source. No cut-off for these calls is given here.

For data set [1], the system named is Mus musculus. Description: In vivo inhibition of Wnt/beta-catenin signaling pathway in NOD/SCID mouse xenografted with human CRC240 cells assessed as reduction in c-Myc protein expression at 1 mg/kg, po administered 11 days by Western blot method. The data set is classed as functional, organism-based. An outline of the steps:
(§1)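 CRC240 PDX tumours were taken from NOD/SCID mice the day after 11 days of once-daily oral dosing (1 mg/kg, in 10% NMP/90% PEG300). Tumours were lysed in RIPA buffer and immunoblotted for Axin2, survivin and c-Myc. Bands were normalized to β-actin, n = 3, two-tailed t-test versus vehicle.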
On the technique in general: A xenograft is tissue or cells of one species grown in another, often human tumour cells in immunodeficient mice.

For data set [2], the system named is Mus musculus. Description: Dose normalized AUC (0 to infinity) in NOD/SCID mouse at 1 mg/kg, po by LC-MS/MS-based compartmental first order extravascular input, first order elimination analysis. The data set is classed as ADME, organism-based. Particulars: in vivo.
The test system of data set [3] is Mus musculus. Kind of data set: In vivo inhibition of Wnt/beta-catenin signaling pathway in NOD/SCID mouse xenografted with human CRC240 cells assessed as reduction in Axin2 protein expression at 1 mg/kg, po administered 11 days by Western blot method. The data set is classed as functional, organism-based. In outline: as §1
For data set [4], the system named is Mus musculus. Description: In vivo inhibition of Wnt/beta-catenin signaling pathway in NOD/SCID mouse xenografted with human CRC240 cells assessed as reduction in survivin protein expression at 1 mg/kg, po administered 11 days by Western blot method. The data set is classed as functional, organism-based. An outline of the steps:
as §1

The nature of data set [5]: Apparent oral volume of distribution in NOD/SCID mouse at 1 mg/kg by LC-MS/MS-based compartmental first order extravascular input, first order elimination analysis. The settings on record: in vivo. The format is ADME, organism-based.
For data set [6], the system named is Mus musculus. Description: Apparent clearance in NOD/SCID mouse at 1 mg/kg, po by LC-MS/MS-based compartmental first order extravascular input, first order elimination analysis. The data set is classed as ADME, organism-based. The settings on record: in vivo.
The test system of data set [7] is Mus musculus. Description: Toxicity in NOD/SCID mouse xenografted with human CRC240 cells assessed as change in body weight at 1 mg/kg, po administered 11 days and measured on day 4, 8 during compound dosing and day 11 post last dose. The format is organism-based. The settings on record: in vivo, 264 h. In outline:
(§2)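 Minced CRC240 PDX tissue (150 mg/ml in PBS, 200 μl) implanted in flanks of NOD/SCID mice. At about 100 mm3 tumours, mice randomized and dosed orally once daily for 11 days. Vehicle: 10% 1-methyl-2-pyrrolidinone/90% PEG300, with dosing suspensions or solutions at […] or 0.2 mg/ml. Tumour size and body weight recorded on days 0, 4, 8 and 11. n = 3, two-tailed t-test versus vehicle.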

Data set [8] concerns Mus musculus. Description: Apparent clearance in NOD/SCID mouse at 1 mg/kg, po by LC-MS/MS-based non-compartmental extravascular input analysis. The data set is classed as ADME, organism-based. Particulars: in vivo.
The subject of data set [9] is Mus musculus. Kind of data set: Time at which plasma concentration stays above in vitro IC50 for antiproliferative activity against human CRC240 cells in NOD/SCID mouse at 1 mg/kg, po by LC-MS/MS analysis. The data set is classed as organism-based. The settings on record: in vivo. In outline: (§3)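 NOD/SCID mice (n = 4) received a single oral dose of 1 mg/kg from a 0.2 mg/mL solution in 10% NMP/90% PEG300. Serial tail-vein blood was taken from pre-dose to 72 h and plasma kept at −80 °C. Samples were extracted with ethyl acetate against an internal standard and run on LC/MS/MS (MRM 405.8/218.9). The calibration range was 2.4–1000 ng/mL in plasma.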

Data set [10] deals with Mus musculus. Kind of data set: Apparent volume of distribution in NOD/SCID mouse at 1 mg/kg, po by LC-MS/MS-based non-compartmental extravascular input analysis. The data set is classed as ADME, organism-based. Particulars: in vivo.
Data set [11] concerns Homo sapiens. Description: Antitumor activity against human CRC240 cells xenografted in NOD/SCID mouse at 1 mg/kg, po administered 11 days and measured on day 4, 8 during compound dosing and day 11 post last dose. The format is functional, organism-based. In outline: as §2
For data set [12], the system named is Mus musculus. Description: Dose normalized AUC (0 to infinity) in NOD/SCID mouse at 1 mg/kg, po by LC-MS/MS-based non-compartmental extravascular input analysis. The data set is classed as ADME, organism-based. The settings on record: in vivo.
For data set [13], the system named is Mus musculus. Kind of data set: Time at which plasma concentration stays above in vitro IC50 for inhibition of Wnt3A-stimulated Wnt/beta-catenin pathway in HEK293 cells in NOD/SCID mouse at 1 mg/kg, po by LC-MS/MS analysis. The data set is classed as organism-based. Particulars: in vivo. An outline of the steps: as §3
Data set [14] in a line: AUC (0 to 72 hrs) in NOD/SCID mouse at 1 mg/kg, po by LC-MS/MS-based non-compartmental extravascular input analysis. The format is ADME, organism-based. On the set-up: dose 1 mg/kg, time < 72 hr, route oral. The settings on record: in vivo.
The species named for data set [15] is Homo sapiens. Description: Inhibition of Wnt/beta-catenin signaling pathway in human SW480 whole cell lysate harboring APC mutation assessed as reduction in c-Myc protein expression at 5 uM after 18 hrs by Western blot analysis. An outline of the steps: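 CCRC240, HCT116 or SW480 cells were grown to 50–70% confluency and exposed 18 h to 5 μM compound in DMSO. Whole-cell lysates were blotted for c-Myc, cyclin D1 and survivin. Hypotonic cytosolic fractions, syringe-dispersed and centrifuged 120 min, were blotted for β-catenin and Axin2. β-Actin served as loading control.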
(In general: A western blot detects proteins with antibodies after separation by electrophoresis.)

Data set [16] deals with Mus musculus. Description: Apparent volume of distribution in NOD/SCID mouse at 200 mg/kg, po by LC-MS/MS-based non-compartmental extravascular input analysis. The format is ADME, organism-based. The settings on record: in vivo.
Data set [17] is described as follows: AUC (0 to 24 hrs) in NOD/SCID mouse at 200 mg/kg, po by LC-MS/MS-based non-compartmental extravascular input analysis. The data set is classed as ADME, organism-based. The arrangement: time < 24 hr, dose 200 mg/kg, route oral. The settings on record: in vivo.
Data set [18] has as its system Homo sapiens. Description: Antitumor activity against human CRC240 cells xenografted in NOD/SCID mouse at 72 mg/kg, po administered 11 days and measured on day 4, 8 during compound dosing and day 11 post last dose. The data set is classed as functional, organism-based. In outline:
as §2

Data set [19] has as its system Mus musculus. Description: Dose normalized AUC (0 to infinity) in NOD/SCID mouse at 200 mg/kg, po by LC-MS/MS-based non-compartmental extravascular input analysis. The data set is classed as ADME, organism-based. The settings on record: in vivo.
Data set [20] can be described thus: MRT in NOD/SCID mouse at 200 mg/kg, po by LC-MS/MS-based non-compartmental extravascular input analysis. The data set is classed as ADME, organism-based. The settings on record: in vivo.
Data set [21] in a line: AUC (0 to infinity) in NOD/SCID mouse at 200 mg/kg, po by LC-MS/MS-based non-compartmental extravascular input analysis. The data set is classed as ADME, organism-based. The arrangement: dose 200 mg/kg, time infinity, route oral. The settings on record: in vivo.
In data set [22] the test system is Mus musculus. Kind of data set: Toxicity in NOD/SCID mouse xenografted with human CRC240 cells assessed as change in body weight at 72 mg/kg, po administered 11 days and measured on day 4, 8 during compound dosing and day 11 post last dose. The format is organism-based. Particulars: in vivo, 264 h. In outline: as §2

A word on the Vd/F: it is the apparent distribution volume after extravascular dosing. A word on the CL/F: it is clearance divided by bioavailability, as obtained after extravascular dosing. Broadly, the AUC(0-t) is exposure summed from dosing to a finite time, without extrapolation to infinity. Read a high AUC(0-t) as high exposure. As usually defined, the MRT is a mean duration of stay, worked out from the concentration-time curve. Usually AUC(0-inf) stands for total exposure, with the tail of the curve extrapolated. A high value points to high exposure.

Turning to `O=C(Nc1ccc(C(F)(F)F)cc1)c1cc(Cl)cc2nc(C(F)(F)F)[nH]c12`, the inhibition result in data set [1], in data set [3], in data set [4] and in data set [15] was “Active” throughout. The values for the AUC/dose in data set [2] and in data set [12] were 16.3 µg·h/mL and 16.9 µg·h/mL, respectively. Also, the Vd/F in data set [5] came to 0.98 L/kg. The apparent clearance CL/F in [6] and in data set [8] was 1 mL/min/kg each time. In addition, the Activity entry in data set [7] is given as “Non-Toxic”. For the same compound, the Time in data set [9] and in data set [13] was 24 h in each case. The Vz in data set [10] came to 0.8 L/kg. Further, the outcome in [11] was Active. The exposure AUC(0-t) at 72 h in [14] was determined as 16800 ng·h/mL.
As for `O=C(Nc1ccc([N+](=O)[O-])cc1Cl)c1cc(Cl)ccc1O` [NICLOSAMIDE], the Vz in data set [16] turned out to be 0.9 L/kg. In data set [17], this compound registered an exposure AUC(0-t) at 24 h of 1010 ng·h/mL. For the same compound, the result in data set [18] was Active. In [19], this compound registered an AUC/dose of 0.005 µg·h/mL. For the same compound, the inhibition entry in data set [15] was “Active”. The compound further registered a mean residence time MRT in data set [20] of 6.8 h. Besides, in data set [21], the total exposure AUC(0-inf) came out at 1020 ng·h/mL. Further, the Activity result in data set [22] was “Non-Toxic”.
